Data as given in publication PMC4618641 (Pharmacology Research & Perspectives, 2015).
Entries after “also recorded” stand apart in the source; their conditions may differ.

Legend:
DU145TXR cells [1] = test: Potentiation assay; format: cell-based, human; details: 10 nmol/L - 25 μmol/L inhibitor, 48 h
Method in brief: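 Paclitaxel-selected DU145TXR (maintained in 10 nmol/L paclitaxel) seeded, then after 48 h co-treated 48 h with 500 nmol/L paclitaxel plus inhibitor at 10 nmol/L–25 μmol/L (400X DMSO solutions), triplicate wells; parallel run without paclitaxel. MTT read at 570 minus 720 nm. Survival relative to DMSO-treated wells without inhibitor; ≥6 replicates from ≥2 experiments. PC50 from a four-parameter variable-slope fit.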

DU145TXR cells [2] = test: Dose-dependent sensitization to paclitaxel; format: cell-based, human; details: for Synergy with paclitaxel (isobologram): DU145TXR, 5, 10, 25 μmol/L compound
DU145TXR cells [3] = test: Reversal of resistance to doxorubicin; format: cell-based, human; details: 25 μmol/L compound, data not shown
HFL1 cells = test: Intrinsic cytotoxicity assay; format: cell-based, human; details: for Decrease in cell viability: HFL1, 25 μmol/L compound, not shown; for IC50: Homo sapiens, HFL1, 48 h, read-out: IC50 (compound alone, estimated)
Method in brief: (§1)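 Cells seeded at 2 × 10^4 cells/mL, grown 48 h, then exposed 48 h to test compound at 0.05–50 μmol/L from 200X DMSO solutions, with DMSO controls (n = 12/plate). PBS rinse, then fresh medium for 24 h and MTT for 4 h; A570 minus A720, blank subtracted. Survival is relative to DMSO; ≥6 replicates, ≥2 experiments. IC50 from a four-parameter fit constrained 0–100. HFL1 grown in F-12K on collagen-treated surfaces.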

DU145 cells = test: Intrinsic cytotoxicity assay; format: cell-based, human; details: for IC50: Homo sapiens, DU-145, 48 h, read-out: IC50 (compound alone, estimated)
Method in brief: as §1

DU145TXR cells [4] = test: Intrinsic cytotoxicity assay; format: cell-based, human; details: for IC50: Homo sapiens, 48 h, read-out: IC50 (compound alone, estimated)
Method in brief: as §1

P-gp [5] = details: in the presence of the transport substrate verapamil; ref Brewer et al. [2014]; cited from earlier work
P-gp [6] = details: ref Brewer et al. [2014]; cited from earlier work
DU145TXR cells [7] = test: MTT cell viability assay, chemotherapeutics on multidrug-resistant DU145TXR; format: cell-based, human
[8] = tested on: DU145 human prostate cancer cells; test: MTT cell viability assay, chemotherapeutics on naïve DU145; format: cell-based
Method in brief: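 DU145 in RPMI-1640 with 10% FBS, seeded at 2 × 10^4 cells/mL, then after 48 h given a paclitaxel (or doxorubicin) range from 400X DMSO dilutions for 48 h. PBS rinse, fresh medium 24 h, then MTT 4 h; formazan dissolved in DMSO, read at 570 minus 720 nm. Survival relative to DMSO controls (n = 12/plate); ≥9 replicates from ≥3 experiments.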

With Cc1cc(C)c(-c2cc(NC(=O)CSc3n[nH]c(C4CC4)n3)n(-c3ccccc3)n2)cc1C [Compound 29, 2-[(5-cyclopropyl-1H-1,2,4-triazol-3-yl)sulfanyl]-N-[2-phenyl-5-(2,4,5-trimethylphenyl)pyrazol-3-yl]acetamide] the “Effect on sensitivity of DU145TXR to 500 nmol/L paclitaxel” value (“Effect on sensitivity of DU145TXR” below) (DU145TXR cells [1]) was “strongly affected the sensitivity”, the “Synergy with paclitaxel (isobologram)” value (DU145TXR cells [2]) was “strong synergistic effect” and the Resensitization to doxorubicin (DU145TXR cells [3]) was “resensitized the MDR prostate cancer cells to doxorubicin to levels that are comparable with the naïve DU145 cell line”. The “Decrease in cell viability” value (HFL1 cells) was 35%, the IC50 (HFL1 cells) was 42 µM and the IC50 (DU145 cells) was 34 µM. The IC50 (DU145TXR cells [4]) was 39 µM, the “Inhibition of verapamil-stimulated ATP hydrolysis” value (shortened to “Inhibition”) (P-gp [5]) was “inhibit ATP hydrolysis” and the “Effect on nucleotide binding (ESR, SL-ATP)” value (from here on “Effect on nucleotide binding”) (P-gp [6]) was “did not affect nucleotide-binding characteristics”.
For COc1cccc2c1C(=O)c1c(O)c3c(c(O)c1C2=O)C[C@@](O)(C(=O)CO)C[C@@H]3O[C@H]1C[C@H](N)[C@H](O)[C@H](C)O1 [doxorubicin], the “Fold resistance (IC50 DU145TXR / IC50 DU145)” value (DU145TXR cells [7]; DU145TXR compared to DU145) was “over eightfold; also recorded: about eightfold”.
With CC(=O)O[C@H]1C(=O)[C@@]2(C)[C@H]([C@H](OC(=O)c3ccccc3)[C@]3(O)C[C@H](OC(=O)[C@H](O)[C@@H](NC(=O)c4ccccc4)c4ccccc4)C(C)=C1C3(C)C)[C@]1(OC(C)=O)CO[C@@H]1C[C@@H]2O [Paclitaxel, paclitaxel] the “Survival at 500 nmol/L paclitaxel” value [8] was < 10%, the “Survival at 500 nmol/L paclitaxel” value (DU145TXR cells [7]; DU145TXR) was > 85% and the IC50 (DU145TXR cells [7]; read-out: IC50 of chemotherapeutic alone, DU145TXR, 48 h incubation, MTT) was 3.76 µM.
In the case of COC(=O)c1ccc(C(c2c(O)oc3ccccc3c2=O)c2c(O)oc3ccccc3c2=O)cc1 [Compound 19, methyl 4-[bis(2-hydroxy-4-oxochromen-3-yl)methyl]benzoate], the “Effect on sensitivity of DU145TXR” value (DU145TXR cells [1]) is reported as “no apparent effect”, the “Effect on sensitivity of DU145TXR” value (DU145TXR cells [1]; listed as compound 19) is reported as “no effect on the toxicity of paclitaxel” and the “Effect on cell viability in sensitization experiments” value (DU145TXR cells [2]; DU145TXR, paclitaxel, 5, 10, 25 μmol/L compound) is reported as “did not show any effect on cell viability”. The IC50 (DU145 cells) was 99 µM, the “Inhibition” value (P-gp [5]) was “inhibit ATP hydrolysis” and the “Effect on nucleotide binding” value (P-gp [6]) was “directly interfered with nucleotide binding”.
With COc1ccc(CCN(C)CCCC(C#N)(c2ccc(OC)c(OC)c2)C(C)C)cc1OC (centres unmarked) [Verapamil, verapamil, reference compound] the IC50 (DU145 cells) was 75 µM and the IC50 (DU145TXR cells [4]) was 207 µM.
For CCC(C(=O)N1CCN(c2ccc(OC)cc2)CC1)n1nc(C)c2sc3ccccc3c2c1=O (centres unmarked) [Compound 34, 2-[1-[4-(4-methoxyphenyl)piperazin-1-yl]-1-oxobutan-2-yl]-4-methyl-[1]benzothiolo[2,3-d]pyridazin-1-one], the “Effect on sensitivity of DU145TXR” value (DU145TXR cells [1]) was “strongly affected the sensitivity”, the “Synergy with paclitaxel (isobologram)” value (DU145TXR cells [2]) was “strong synergistic effect” and the Resensitization to doxorubicin (DU145TXR cells [3]) was “resensitized the MDR prostate cancer cells to doxorubicin to levels that are comparable with the naïve DU145 cell line”. The “Decrease in cell viability” value (HFL1 cells) was 23%, the IC50 (HFL1 cells) was 133 µM and the IC50 (DU145 cells) was 44 µM. The IC50 (DU145TXR cells [4]) was 412 µM, the “Inhibition” value (P-gp [5]) was “inhibit ATP hydrolysis” and the “Effect on nucleotide binding” value (P-gp [6]) was “directly interfered with nucleotide binding”.
For CCOC(=O)C1(CCCc2ccccc2)CCCN(C(=O)c2ccc3c(c2)OCO3)C1 (centres unmarked) [Compound 45, ethyl 1-(1,3-benzodioxole-5-carbonyl)-3-(3-phenylpropyl)piperidine-3-carboxylate], the “Effect on sensitivity of DU145TXR” value (DU145TXR cells [1]) was “strongly affected the sensitivity”, the “Synergy with paclitaxel (isobologram)” value (DU145TXR cells [2]) was “strong synergistic effect” and the Resensitization to doxorubicin (DU145TXR cells [3]) was “resensitized the MDR prostate cancer cells to doxorubicin to levels that are comparable with the naïve DU145 cell line”. The “Decrease in cell viability” value (HFL1 cells) was 13%, the IC50 (HFL1 cells) was 62 µM and the Cells killed (DU145 cells; DU145, 25 μmol/L compound, not shown) was 31%. The IC50 (DU145 cells) was 41 µM, the Cells killed (DU145TXR cells [4]; DU145TXR, 25 μmol/L compound, not shown) was 36% and the IC50 (DU145TXR cells [4]) was 107 µM. The “Inhibition” value (P-gp [5]) was “inhibit ATP hydrolysis” and the “Effect on nucleotide binding” value (P-gp [6]) was “directly interfered with nucleotide binding”.
